From ChEMBL document CHEMBL5331128, “Alicyclic Ring Size Variation of 4-Phenyl-2-naphthoic Acid Derivatives as P2Y14 Receptor Antagonists” (J Med Chem, 2023)
The source made the active and inactive calls.

What was measured:
Mus musculus [1] = assay: Antiallodynic activity in CCI surgery neuropathic pain Hsd:ICR mouse model assessed as reversal of mechano-allodynia by measuring paw withdrawal threshold at 10 micromol/kg,po and measured upto 6 hrs by von frey test; assay type: functional, organism-based; details: dose 10.0 µmol/kg
Method in brief: (§1)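 CCI neuropathic pain in adult male CD-1 mice. Single oral gavage dose of 10 μmol/kg on day 7 post-surgery. Vehicle 5% DMSO + 10% (Kolliphor HS 15:DMSO 5:95) in 0.5% methylcellulose, 0.2 mL. Von Frey paw withdrawal threshold on both hindpaws. Mean ± SD; two-way ANOVA with Dunnett's test.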

[2] = AUC (0 to infinity) in CD-1 mouse at 10 mg/kg,po and measured upto 24 hrs by LC-MS/MS analysis; assay type: ADME, organism-based; set-up: time < 24 hrs, dose 10 mg/kg, route po; details: in vivo
Method in brief: (§2)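 Female CD1 mice given double ester/carbamate prodrug by oral gavage. Plasma levels of both prodrug and released parent acid followed over time to give Cmax, t1/2, AUCinf and %F.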

[3] = Prodrug conversion in CD-1 mouse plasma assessed as Cmax of 4-(4-(piperidin-4-yl)phenyl)-7-(4-(trifluoromethyl)phenyl)-2-naphthoic acid at 10 mg/kg,po and measured upto 24 hrs by LC-MS/MS analysis; assay type: ADME, organism-based; set-up: dose 10 mg/kg, time < 24 hrs, route po; details: in vivo; method in brief: as §2
[4] = Oral bioavailability in CD-1 mouse at 10 mg/kg and measured upto 24 hrs by LC-MS/MS analysis; assay type: ADME, organism-based; details: in vivo; method in brief: as §2
[5] = Cmax in CD-1 mouse at 10 mg/kg,po and measured at 1 hrs by LC-MS/MS analysis; assay type: ADME, organism-based; set-up: dose 10 mg/kg, time 1 hrs, route po; details: in vivo; method in brief: as §2
[6] = Prodrug conversion in CD-1 mouse plasma assessed as Tmax of 4-(4-(piperidin-4-yl)phenyl)-7-(4-(trifluoromethyl)phenyl)-2-naphthoic acid at 10 mg/kg,po and measured upto 24 hrs by LC-MS/MS analysis; assay type: ADME, organism-based; details: in vivo
Method in brief: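 Double prodrug of the active acid given by oral gavage to female CD1 mice. Plasma levels of prodrug and released active drug followed over time to establish the conversion course. Peak time read for the active drug.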

Mus musculus [7] = assay: Antiallodynic activity in CCI surgery neuropathic pain Hsd:ICR mouse model assessed as reversal of mechano-allodynia by measuring paw withdrawal threshold at 10 micromol/kg,ip and measured upto 5 days by von frey test; assay type: functional, organism-based; details: dose 10.0 µmol/kg, time <= 5.0 day
Method in brief: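 CCI neuropathic pain in adult male Hsd:ICR (CD-1) mice (20–30 g). Single i.p. injection on day 7 after sciatic nerve constriction, at peak pain. Vehicle 10% (Kolliphor HS 15:DMSO 5:95) in saline, 0.2 mL. Paw withdrawal threshold by von Frey filaments on ipsilateral and contralateral hindpaws. Mean ± SD; two-way ANOVA with Dunnett's test versus day 0 and day 7.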

[8] = Half life in CD-1 mouse at 10 mg/kg,po and measured upto 24 hrs by LC-MS/MS analysis; assay type: ADME, organism-based; details: in vivo; method in brief: as §2
[9] = Prodrug conversion in CD-1 mouse plasma assessed as AUC (0 to infinity) of 4-(4-(piperidin-4-yl)phenyl)-7-(4-(trifluoromethyl)phenyl)-2-naphthoic acid at 10 mg/kg,po and measured upto 24 hrs by LC-MS/MS analysis; assay type: ADME, organism-based; set-up: time < 24 hrs, dose 10 mg/kg, route po; details: in vivo; method in brief: as §2
[10] = Prodrug conversion in CD-1 mouse plasma assessed as AUC (0 to infinity) of 4-(4-((1S,4S,5S)-2-azabicyclo[2.2.1]heptan-5-yl)phenyl)-7-(4-(trifluoromethyl)phenyl)-2-naphthoic acid at 10 mg/kg,sc and measured upto 24 hrs by LC-MS/MS analysis; assay type: ADME, organism-based; set-up: dose 10 mg/kg, time < 24 hrs, route sc; details: in vivo
Method in brief: (§3)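 Female CD1 mice given mono-ester prodrug subcutaneously at 10 mg/kg. Released parent acid followed in plasma (peak concentration, t1/2, AUCinf) and total amount excreted in urine.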

[11] = Prodrug conversion in CD-1 mouse assessed as 4-(4-((1S,4S,5S)-2-azabicyclo[2.2.1]heptan-5-yl)phenyl)-7-(4-(trifluoromethyl)phenyl)-2-naphthoic acid excretion in urine at 10 mg/kg,sc and measured upto 24 hrs by LC-MS/MS analysis; assay type: ADME, organism-based; details: in vivo; method in brief: as §3
[12] = Stability in mouse plasma assessed as half life at 1 uM and measured at 120 mins by LC-MS/MS analysis; assay type: ADME, cell-free
[13] = Stability in human plasma assessed as half life at 1 uM and measured at 120 mins by LC-MS/MS analysis; assay type: ADME, cell-free; details: 2 h, 1 µM
Mus musculus [14] = assay: Antiallodynic activity in CCI surgery neuropathic pain Hsd:ICR mouse model assessed as reversal of mechano-allodynia by measuring paw withdrawal threshold at 10 micromol/kg,po and measured at 1 hrs by von frey test; assay type: functional, organism-based; details: dose 10.0 µmol/kg; method in brief: as §1
[15] = Prodrug conversion in CD-1 mouse plasma assessed as half life of 4-(4-((1S,4S,5S)-2-azabicyclo[2.2.1]heptan-5-yl)phenyl)-7-(4-(trifluoromethyl)phenyl)-2-naphthoic acid at 10 mg/kg,sc and measured upto 24 hrs by LC-MS/MS analysis; assay type: ADME, organism-based; details: in vivo
Method in brief: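 Ester prodrug given subcutaneously at 10 mg/kg to female CD1 mice. Plasma levels of the released active acid followed over time, with half-life derived for the active drug.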

[16] = Prodrug conversion in CD-1 mouse plasma assessed as Cmax of 4-(4-((1S,4S,5S)-2-azabicyclo[2.2.1]heptan-5-yl)phenyl)-7-(4-(trifluoromethyl)phenyl)-2-naphthoic acid at 10 mg/kg,sc and measured from 2 to 4 hrs by LC-MS/MS analysis; assay type: ADME, organism-based; set-up: time upper 4 hrs, time lower 2 hrs, dose 10 mg/kg, route sc; details: in vivo; method in brief: as §3

Row | Structure (SMILES) | Activity (Mus musculus [1]) | AUC(0-inf) [2] [ng·h/mL] | Cmax [3] [ng/mL] | bioavailability [4] [%] | Cmax [5] [ng/mL] | Tmax [6] [h] | Activity (Mus musculus [7]) | t1/2 [8] [h] | AUC [9] [ng·h/mL] | AUC [10] [ng·h/mL] | Drug excretion [11] [ng] | half-life at 1 µM [12] [min] | t1/2 [13] [h] | Activity (Mus musculus [14]) | t1/2 [15] [h] | Cmax [16] [ng/mL]
1 | CCOC(=O)N1CCC(c2ccc(-c3cc(C(=O)OCC(=O)N(C)C)cc4cc(-c5ccc(C(F)(F)F)cc5)ccc34)cc2)CC1 | Active | 1780 | 33 | 6.9 | 2000 | 7 | Active | 1.45 | 515 |  |  |  |  |  |  | 
2 | CN(C)C(=O)COC(=O)c1cc(-c2ccc([C@H]3C[C@H]4C[C@@H]3CN4)cc2)c2ccc(-c3ccc(C(F)(F)F)cc3)cc2c1 | Active |  |  |  |  |  | Active |  |  | 15300 | 1550 | 1.5 | > 12 | Active | 2.63 | 2000
